Measured values from different studies.
Compare with care: the assays were run in different laboratories.
Effect on: cell growth or viability

| Structure (SMILES) | cell line | method | concentration | time | measurement | value |
| --- | --- | --- | --- | --- | --- | --- |
| N.N.[Cl][Pt][Cl] | REH | ATP luminescence |  | 72 h | IC50 | 780 nM |
| COc1cnc(OC)n2nc(NS(=O)(=O)c3c(OCC(F)F)cccc3C(F)(F)F)nc12 | L02 | CCK-8 | 1.56 µM | 72 h | inhibition | 0% |
| O=C(NCc1ccccc1)c1cn(Cc2ccc(C(F)(F)F)cc2)c2ccc(Oc3ccccc3)cc2c1=O | HCC1419 |  |  | 72 h | CC50 | > 50 µM |
| CC[C@H](C)[C@@H]([C@@H](CC(=O)N1CCC[C@H]1[C@H](OC)[C@@H](C)C(=O)N[C@H](C)[C@@H](O)c1ccccc1)OC)N(C)C(=O)[C@@H](NC(=O)[C@@H](NC)C(C)C)C(C)C | L02 | CCK-8 |  |  | IC50 | 25.3 nM |
| CC[C@@]1(O)C(=O)OCc2c1cc1n(c2=O)Cc2cc3ccccc3nc2-1 | PANC-1 | SRB |  | 48 h | IC50 | 157 nM |
| O=C1c2ccccc2-c2c3c(cc4ccnc1c24)OCO3 | MOLT-3 | XTT |  | 75 h | IC50 | 7900 nM |
| CCOc1ccccc1-n1c(CN2CCNCC2)nc2ccc(F)cc2c1=O | PANC-1 | ATP luminescence |  | 72 h | IC50 | 40 nM |
| Cc1ncsc1-c1ccc([C@H](C)NC(=O)[C@@H]2C[C@@H](O)CN2C(=O)[C@@H](c2cc(N3CCC(CN4CCC(OC5CC(Oc6cc(N7C8CCC7CN(c7cc(-c9ccccc9O)nnc7N)C8)ccn6)C5)CC4)CC3)no2)C(C)C)cc1 (some centres unmarked) | NCI-H1944 | ATP luminescence |  | 7 days | IC50 | 20.3 nM |
